Folding enthalpy and Tm data for 37 sequences are collected here from the array DNA melting data of Ke et al. (doi:10.1101/2024.01.08.574731).

The nature of data set [1]: folding enthalpy; higher = less favourable; fluorescence melt of hairpins on a sequencing array, two-state fit. The note with it: sodium 0.088 M. Summed up:
(§1)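 Melting temperature and folding enthalpy were obtained by bootstrapped two-state fitting. Fits used Cy3 fluorescence of library hairpins with annealed Cy3 and quencher oligos on a sequenced MiSeq flow cell, imaged in 50 mM Na-HEPES pH 8.0, 25 mM NaCl in 2.5 °C steps up to 60 °C and normalised to pre-quench Cy3 and control constructs. Four replicates were combined by inverse-variance weighting, and fitted temperatures were raised by 9.35 °C to match UV melts.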

The nature of data set [2]: melting temperature; fluorescence melt of hairpins on a sequencing array, two-state fit, raised by 9.35 °C to match UV melts. Particulars: sodium 0.088 M. In a few lines: as §1

GATCTGTTTACAGATC ((((((....)))))): in data set [1], the folding enthalpy was -44.4 kcal/mol. Moreover, the Tm in data set [2] is 58.6 °C.

For the sequence GATCTTAAAAAAGATC ((((((....)))))), the folding enthalpy in data set [1] was -20.3 kcal/mol. In data set [2], the Tm was found to be 33.7 °C.

For GATCTTAAAGAAGATC ((((((....)))))), the folding enthalpy in data set [1] was -16.8 kcal/mol. Besides, the Tm in data set [2] is 34.8 °C.

For GATCTTAACAAAGATC ((((((....)))))), the folding enthalpy in data set [1] was -33 kcal/mol. In data set [2], the Tm was 42.5 °C.

With GATCTTACATAAGATC ((((((....)))))), in data set [1], the folding enthalpy is -35.9 kcal/mol. Moreover, the Tm in data set [2] was determined as 43.1 °C.

As for GATCTTACCTAAGATC ((((((....)))))), the folding enthalpy in data set [1] is -40.2 kcal/mol. Besides, in data set [2], the Tm was found to be 45 °C.

For GATCTTACGAAGATC ((((((...)))))), in data set [1], the folding enthalpy was -34.6 kcal/mol. Further, in data set [2], the Tm was found to be 42.9 °C.

For GATCTTACGCAAGATC ((((((....)))))), the folding enthalpy in data set [1] was -31.1 kcal/mol. Also, the Tm in data set [2] was found to be 42.9 °C.

On to GATCTTACTCAAGATC ((((((....)))))), for which, in data set [1], the folding enthalpy is -33.5 kcal/mol. Further, the Tm in data set [2] came to 42.3 °C.

GATCTTACTTAAGATC ((((((....)))))): the folding enthalpy in data set [1] was -35.6 kcal/mol. Further, the Tm in data set [2] was found to be 44.1 °C.

In the case of GATCTTAGTTAAGATC ((((((....)))))), the folding enthalpy in data set [1] was -34.9 kcal/mol. Further, the Tm in data set [2] worked out at 44.1 °C.

As to GATCTTATACAAGATC ((((((....)))))), the folding enthalpy in data set [1] is -33.8 kcal/mol. In data set [2], the Tm was found to be 42.6 °C.

Turning to GATCTTATCAAAGATC ((((((....)))))), in data set [1], the folding enthalpy was -33.1 kcal/mol. Further, the Tm in data set [2] stood at 44.2 °C.

On to GATCTTATCTAAGATC ((((((....)))))), for which the folding enthalpy in data set [1] is -41.9 kcal/mol. For the same sequence, in data set [2], the Tm turned out to be 45.2 °C.

Turning to GATCTTATGAAGATC ((((((...)))))), the folding enthalpy in data set [1] was -28.1 kcal/mol. The Tm in data set [2] was determined as 42.4 °C.

For the sequence GATCTTCAAGAAGATC ((((((....)))))), in data set [1], the folding enthalpy was -33.5 kcal/mol. Besides, the Tm in data set [2] was found to be 46 °C.

As for GATCTTCACAAGATC ((((((...)))))), in data set [1], the folding enthalpy was -28.7 kcal/mol. In addition, the Tm in data set [2] was found to be 45.8 °C.

On to GATCTTCCACAAGATC ((((((....)))))), for which the folding enthalpy in data set [1] was -35.2 kcal/mol. In addition, the Tm in data set [2] amounted to 41.5 °C.

GATCTTCCATAAGATC ((((((....)))))): the folding enthalpy in data set [1] was -33.9 kcal/mol. The Tm in data set [2] is 43.4 °C.

GATCTTCGAAAGATC ((((((...)))))): the folding enthalpy in data set [1] was -21.4 kcal/mol. Also, in data set [2], the Tm worked out at 39.9 °C.

As to GATCTTCGGAAGATC ((((((...)))))), the folding enthalpy in data set [1] is -33.3 kcal/mol. Further, in data set [2], the Tm was 41.9 °C.

Consider GATCTTCTCAAGATC ((((((...)))))), for which the folding enthalpy in data set [1] is -33.3 kcal/mol. For the same sequence, the Tm in data set [2] amounted to 46.7 °C.

As to GATCTTCTCTAAGATC ((((((....)))))), the folding enthalpy in data set [1] was -35 kcal/mol. The Tm in data set [2] was 42.8 °C.

Turning to GATCTTGAGGAAGATC ((((((....)))))), the folding enthalpy in data set [1] is -24.9 kcal/mol. Besides, the Tm in data set [2] was determined as 36.8 °C.

Regarding GATCTTGAGTAAGATC ((((((....)))))), the folding enthalpy in data set [1] was -25.4 kcal/mol. Besides, the Tm in data set [2] was 40.4 °C.

Take GATCTTGATTAAGATC ((((((....)))))): the folding enthalpy in data set [1] is -26.6 kcal/mol. In addition, the Tm in data set [2] was 41.8 °C.

In the case of GATCTTGCACAAGATC ((((((....)))))), the folding enthalpy in data set [1] was -33.4 kcal/mol. For the same sequence, the Tm in data set [2] came out at 50.8 °C.

As for GATCTTGCCAAAGATC ((((((....)))))), in data set [1], the folding enthalpy was -39 kcal/mol. For the same sequence, the Tm in data set [2] was 55 °C.

In the case of GATCTTGCCTAAGATC ((((((....)))))), the folding enthalpy in data set [1] was -39.2 kcal/mol. The Tm in data set [2] amounted to 48.2 °C.

For the sequence GATCTTGCGGAAGATC ((((((....)))))), the folding enthalpy in data set [1] is -36 kcal/mol. For the same sequence, in data set [2], the Tm stood at 42.7 °C.

In the case of GATCTTGCTTAAGATC ((((((....)))))), in data set [1], the folding enthalpy was -38 kcal/mol. Besides, the Tm in data set [2] was 44 °C.

On to GATCTTGGAGAAGATC ((((((....)))))), for which, in data set [1], the folding enthalpy was -29.8 kcal/mol. Further, in data set [2], the Tm was 43.9 °C.

Regarding GATCTTGGCGAAGATC ((((((....)))))), the folding enthalpy in data set [1] was -30.8 kcal/mol. For the same sequence, in data set [2], the Tm was found to be 47 °C.

As for GATCTTGGGAAGATC ((((((...)))))), in data set [1], the folding enthalpy was -22.8 kcal/mol. Further, the Tm in data set [2] was determined as 39.7 °C.

Consider GATCTTGGGCAAGATC ((((((....)))))), for which the folding enthalpy in data set [1] is -37.4 kcal/mol. In addition, in data set [2], the Tm was determined as 46.7 °C.

GATCTTGGTAAAGATC ((((((....)))))): the folding enthalpy in data set [1] was -41.3 kcal/mol. Besides, the Tm in data set [2] came to 53.5 °C.

Turning to GATCTTGTGCAAGATC ((((((....)))))), in data set [1], the folding enthalpy is -47 kcal/mol. Further, in data set [2], the Tm stood at 46.4 °C.
